Activity calls are given as the source filed them. No cut-off for these calls is given here.
How the values were obtained:
L1210 [1] = test: Growth inhibition of mouse L1210 cells at 2 uM after 12 hrs; format: functional; settings: L1210, 12 h, read-out: GI
Summary of the method: (§1)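 For L1210 (RPMI-1640, 5% heat-inactivated FCS, 6 µM 2-mercaptoethanol), log-phase cultures at 2 × 10^4 cells/mL were given 1–20 µM for 12, 24 or 48 h. Coulter particle counter counts were expressed as % growth inhibition versus untreated control. IG50 was taken at 24 h. Triplicate, three repeats, mean ± SEM.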

[2] = Half life in CD2F1 mouse; format: ADME, organism-based; settings: in vivo
L1210 [3] = test: Growth inhibition of mouse L1210 cells at 10 uM after 48 hrs; format: functional; settings: L1210, 48 h, read-out: GI; summary of the method: as §1
L1210 [4] = test: Growth inhibition of mouse L1210 cells at 10 uM after 24 hrs; format: functional; settings: L1210, 24 h, read-out: GI; summary of the method: as §1
L1210 [5] = test: Growth inhibition of mouse L1210 cells at 1 uM after 24 hrs; format: functional; settings: L1210, 24 h, read-out: GI; summary of the method: as §1
L1210 [6] = test: Antileukemic activity against mouse L1210 cells at 1 uM after 24 hrs by clonogenic assay; format: functional
Summary of the method: (§2)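 Murine L1210 cells cultured in RPMI-1640 with 5% heat-inactivated FCS and 6 µM 2-mercaptoethanol. Log-phase cells at 2 × 10^4 cells/mL exposed to 1–20 µM for 12, 24 or 48 h, then drug removed by centrifugation. 100 cells plated in 0.45% soft agar with 10% serum. Colonies >50 cells counted at day 7. Result as % relative to untreated control. Triplicate, three repeats, mean ± SEM.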

L1210 [7] = test: Growth inhibition of mouse L1210 cells at 5 uM after 12 hrs; format: functional; settings: L1210, 12 h, read-out: GI; summary of the method: as §1
L1210 [8] = test: Antileukemic activity against mouse L1210 cells at 5 uM after 12 hrs by clonogenic assay; format: functional; summary of the method: as §2
L1210 [9] = test: Antileukemic activity against mouse L1210 cells at 2 uM after 24 hrs by clonogenic assay; format: functional; summary of the method: as §2
Plasma = test: Drug concentration in human plasma; format: ADME, cell-free; settings: read-out: Drug uptake
L1210 [10] = test: Antileukemic activity against mouse L1210 cells at 2 uM after 12 hrs by clonogenic assay; format: functional; summary of the method: as §2
L1210 [11] = test: Antileukemic activity against mouse L1210 cells at 10 uM after 48 hrs by clonogenic assay; format: functional; summary of the method: as §2
HL-60 [12] = test: Induction of p57KIP2 re-expression in human HL60 cellular RNA at 1 to 20 uM after 48 hrs by RT-PCR; format: functional, cell-based
Summary of the method: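 HL-60 cells treated 48 h with 1–20 µM. p57KIP2 transcript detected by RT-PCR against 18S rRNA reference, with cycles set in the exponential phase. Products resolved on 2% agarose with ethidium bromide staining. Repeated twice.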

L1210 [13] = test: Growth inhibition of mouse L1210 cells after 24 hrs; format: functional; summary of the method: as §1
L1210 [14] = test: Antileukemic activity against mouse L1210 cells at 2 uM after 48 hrs by clonogenic assay; format: functional; summary of the method: as §2
L1210 [15] = test: Growth inhibition of mouse L1210 cells at 20 uM after 12 hrs; format: functional; settings: L1210, 12 h, read-out: GI; summary of the method: as §1
L1210 [16] = test: Growth inhibition of mouse L1210 cells at 20 uM after 48 hrs; format: functional; settings: L1210, 48 h, read-out: GI; summary of the method: as §1
L1210 [17] = test: Growth inhibition of mouse L1210 cells at 2 uM after 48 hrs; format: functional; settings: L1210, 48 h, read-out: GI; summary of the method: as §1
HL-60 [18] = test: Antileukemic activity against human HL60 cells after 24 hrs by clonogenic assay; format: functional; settings: HL-60, 24 h, read-out: LC50 (the source's name)
Summary of the method: (§3)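 Log-phase cells seeded at 2 × 10^4 cells/mL in RPMI-1640 with 10% heat-inactivated FBS at 37 °C, 5% CO2, then exposed 24 h to 1–20 µM (DMSO stock). Drug washed out by centrifugation. 100 cells plated in 0.45% soft agar with 20% serum for 15 days, and colonies (>50 cells) counted. Loss of clonogenicity is relative to untreated control. Triplicates, repeated three times, mean ± SEM. LC50 read from the dose curve.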

MOLT-3 = test: Antileukemic activity against human MOLT3 cells after 24 hrs by clonogenic assay; format: functional; settings: MOLT-3, 24 h, read-out: LC50 (the source's name); summary of the method: as §3
[19] = Elimination half life in human plasma; format: ADME, organism-based
L1210 [20] = test: Growth inhibition of mouse L1210 cells at 5 uM after 24 hrs; format: functional; settings: L1210, 24 h, read-out: GI; summary of the method: as §1
HL-60 [21] = test: Antileukemic activity against human HL60 cells at >2 uM after 24 hrs by clonogenic assay; format: functional
Summary of the method: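 Log-phase cells at 2 × 10^4 cells/mL in RPMI-1640 with 10% heat-inactivated FBS, 37 °C, 5% CO2. Drug (DMSO stock) at 1, 2, 5, 10 or 20 µM for 24 h, removed by centrifugation. 100 cells plated in 0.45% soft agar with 20% serum. Colonies >50 cells counted after 15 days. Loss of clonogenicity as % of untreated control. Triplicate, three repeats, mean ± SEM.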

Mus musculus = species: Mus musculus; test: Toxicity in mouse L1210 cells transplanted CD2F1 mouse assessed as increase in survival time at 0.5% treated with diet for 10 days; format: organism-based; settings: in vivo, po, 240 h
Summary of the method: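 Male CD2F1 mice, 24–28 g, n = 11 per group, on a 2016 diet with or without 0.5% supplement, adapted over 10 days. Then injected i.v. with 10^4 L1210 cells (0.1 mL), passaged weekly i.p. as ascites. Diet continued. Survival checked 2–3 times daily and increase in life span calculated. Toxicity assessed by body weight loss.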

L1210 [22] = test: Antileukemic activity against mouse L1210 cells at 10 uM after 24 hrs by clonogenic assay; format: functional; summary of the method: as §2
HL-60 [23] = test: Growth inhibition of human HL60 cells after 48 hrs; format: functional
Summary of the method: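 Human leukemic cells (RPMI-1640, 10% heat-inactivated FBS), log phase, seeded at 2 × 10^4 cells/mL. Exposed to 1, 2, 5, 10 or 20 µM (DMSO stock). Cell number counted with a Coulter particle counter at 48 h. Growth inhibition as % of untreated control. IG50 is the concentration giving 50% inhibition. Triplicate, three repeats, mean ± SEM.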

## O=c1c(-c2ccc(O)cc2)coc2cc(O)cc(O)c12 [GENISTEIN]
L1210 [1]
  inhibition of growth at 2 µM: 6.2%
[2]
  half-life: < 0.25 h
L1210 [3]
  inhibition of growth at 10 µM: 79.2%
L1210 [4]
  inhibition of growth at 10 µM: 42.8%
L1210 [5]
  inhibition of growth at 1 µM: 4.1%
L1210 [6]
  Activity: 6%
L1210 [7]
  inhibition of growth at 5 µM: 15.1%
L1210 [8]
  Activity: 44%
L1210 [9]
  Activity: 13%
Plasma
  concentration: 4 µM
L1210 [10]
  Activity: 14%
L1210 [11]
  Activity: 81.1%
HL-60 [12]
  Activity: Active
L1210 [13]
  IG50: 18.5 µM
L1210 [14]
  Activity: 8.9%
L1210 [15]
  inhibition of growth at 20 µM: 54.2%
L1210 [16]
  inhibition of growth at 20 µM: 93.1%
L1210 [17]
  inhibition of growth at 2 µM: 21.9%
HL-60 [18]
  CC50: 6.3 µM
MOLT-3
  CC50: 7.5 µM
[19]
  half-life: 15 h
L1210 [20]
  inhibition of growth at 5 µM: 28.5%
HL-60 [21]
  Activity: >10%
Mus musculus
  Survival: 187 h
L1210 [22]
  Activity: 63%
HL-60 [23]
  IG50: 18.2 µM

Reference: ChEMBL document CHEMBL1144689, “Antileukemic activity of genistein, a major isoflavone present in soy products” (J Nat Prod, 2008)
